This is a sample that favours compounds with a hit; in the whole collection about 3.7% have one here.
KCNK3 block: human KCNK3 channel inhibition, primary screen; O14649; CHO-KCNK3 thallium flux, FluxOR fluorescence; hits give low values; B-score at 10 µM; hit rate 0.84% among 340,000;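 active = B-score under library mean minus 4 SD, starting fluorescence ratio at most library mean plus 5 SD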;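 note: more negative B-score means stronger inhibition of thallium flux through KCNK3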
hERG rescue: compounds protecting human hERG from proarrhythmic drug block; hit rate 0.51% among 310,000; activation (rescue from dofetilide block), less the hit threshold, % at 10 µM; CHO-hERG, FluxOR thallium flux, dofetilide IC70 present; Q12809;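 active = activation above the mean of controls blocked by dofetilide plus 5 SD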;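 note: thallium influx through hERG after potassium depolarization seen as dye fluorescence rise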
Kir21 block: Kir2.1 (mouse) channel inhibition; HEK293-Kir2.1, FluxOR thallium flux fluorescence; hits give low values; B-score at 10 µM; P35561; hit rate 0.85% among 310,000; AID 1672;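 active = fluorescence ratio B-score at or below minus 3 SD of library scores, with starting-brightness B-score within 2 SD, cut at about -4.2 in these data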;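 note: channel flux triggered by added potassium and thallium sulfate stimulus; B-score of peak minus minimum fluorescence over baseline after thallium stimulus; more negative B-score means stronger Kir2.1 block with less thallium influx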
Target sequence (P35561 whole entry, looked up): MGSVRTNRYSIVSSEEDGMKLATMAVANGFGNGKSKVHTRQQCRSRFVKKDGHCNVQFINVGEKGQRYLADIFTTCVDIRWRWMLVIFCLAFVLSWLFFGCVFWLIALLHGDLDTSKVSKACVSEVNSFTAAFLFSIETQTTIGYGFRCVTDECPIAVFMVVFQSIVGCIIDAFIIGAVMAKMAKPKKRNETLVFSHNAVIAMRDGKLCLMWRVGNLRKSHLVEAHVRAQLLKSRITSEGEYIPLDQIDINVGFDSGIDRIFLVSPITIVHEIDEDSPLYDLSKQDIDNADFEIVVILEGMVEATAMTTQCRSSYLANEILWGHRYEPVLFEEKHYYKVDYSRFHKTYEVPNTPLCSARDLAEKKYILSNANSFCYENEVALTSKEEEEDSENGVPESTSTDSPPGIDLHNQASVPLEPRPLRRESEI
KCNQ1 act: potentiates or activates the human KCNQ1 potassium channel; CHO-K1 KCNQ1, thallium flux FluxOR fluorescence; hits give high values; B-score at 10 µM; hit rate 0.35% among 310,000; AID 2648;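 active = fluorescence ratio B-score, a plate-corrected score, at least three library SD, with initial intensity B-score within 5 SD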
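Material: CHO-K1 cells stably expressing KCNQ1. Medium: assay buffer for compound exposure, DMSO matched across wells. Reagent: K+/Tl+ depolarizing stimulus. Compound dosing: single-concentration screen. Times: 37 °C overnight plating, 90-min dark dye load, 20-min compound pretreatment. Technique: FluxOR Tl+ flux fluorescence.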
KCNK9 inh: inhibitors of human KCNK9 two-pore domain potassium channel. Q9NPC2. HEK293 KCNK9, FluxOR thallium flux fluorescence; hits give low values. B-score at 10 µM. hit rate 1.2% among 310,000;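 active = ratio B-score over 3 SD below the library mean, with starting fluorescence within 5 SD of its mean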;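 note: negative B-score means less thallium flux so channel inhibition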
KCNQ1 block: blocks the human KCNQ1 potassium channel; CHO-K1 KCNQ1, FluxOR thallium flux fluorescence; hits give high values; B-score at 10 µM; hit rate 1.3% among 310,000; AID 2642; P51787;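 active = compounds whose thallium flux B-score, printed positive for inhibition, exceeds three library SD while starting fluorescence stays within three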;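 note: channel opened by potassium depolarization with thallium stimulus after 20 min compound exposure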
The depositor's hits bear a star; i = inactive; / = not tested or not shown.

SMILES | KCNK3 block | hERG rescue | Kir21 block | KCNQ1 act | KCNK9 inh | KCNQ1 block
CCCCn1c(N)c(N(CC)C(=O)c2cnc(C)cn2)c(=O)[nH]c1=O | i | / | / | / | / | /
O=c1[nH]c(-c2cccnc2)nc2sc(-c3ccccc3)cc12 | i | 6.9* | -0.56 | i | i | i
CCC(=O)NC1=C(Cl)C(=O)C(NC(=O)CC)=C(Cl)C1=O | -11* | / | / | / | / | /
COCCCNCCOCCOc1ccc(Cl)cc1C(C)(C)C | i | -13 | -6.2* | i | i | i
CCS(=O)(=O)c1ncc(Cl)c(C(=O)Nc2ccc(S(=O)(=O)N3CCCC(C)C3)cc2)n1 (stereo unspecified) | i | -8 | 1.8 | i | i | i
Cc1cccnc1NCc1ccc(O)c2ncccc12 | i | 6.8* | 1.6 | i | i | i
O=C(NC(=S)Nc1ccccc1N1CCCCC1)c1ccc(F)cc1Cl | i | 0 | 0.91 | 10* | i | i
NC(=O)C1CCN(c2oc(-c3cccs3)nc2S(=O)(=O)c2ccc(Br)cc2)CC1 | i | / | / | / | / | /
O=C(NC(=S)N(CCc1ccccc1)CCc1ccccc1)c1ccco1 | i | 37* | -3.3 | 47* | i | i
CC(C)c1ccc(NC(=O)C(c2ccc3c(c2)OCO3)N2CCC3(CC2)OCCO3)cc1 (stereo unspecified) | i | -10 | 0.78 | i | i | i
S=C(NCc1ccccc1)N1CCn2cccc2C1c1cccnc1 (stereo unspecified) | i | -7 | 3.1 | i | i | i
O=C(Cc1noc2ccccc12)NNC(=S)Nc1ccc(Cl)cc1 | i | 0 | -0.71 | i | i | i
O=C(NNS(=O)(=O)c1ccc([N+](=O)[O-])cc1)c1ccc([N+](=O)[O-])cc1 | i | -10 | 1.4 | i | i | i
Cc1ccccc1C(=O)NNC(=O)C(=O)Nc1cccc(Cl)c1C | i | 13* | -0.31 | 47* | i | i
O=C(Nc1cccc([N+](=O)[O-])c1)c1ccc2ccccc2c1O | i | -18 | 0.18 | i | i | 6*
CCCCC(=O)Nc1nc(C)c(-c2csc(Nc3cc(Cl)ccc3OC)n2)s1 | i | -9 | 0.02 | i | -7.5* | 7*
COc1cc(NC(=O)CSc2ncnc3sc4c(c23)CCC(C)C4)c(C(=O)O)cc1OC (stereo unspecified) | i | 51* | -0.06 | 39* | i | i
O=C(Nc1ccc([N+](=O)[O-])cc1)NN1CCCCCC1 | i | / | / | / | / | /
COC(=O)C1=C(C)N=C2SC(C)C(=O)N2C1/C=C/c1ccccc1OC (stereo unspecified) | i | -7 | 0.33 | i | i | i
C[C@H]1COC2=C1C(=O)C(=O)c1c2ccc2c1CCCC2(C)C | -8.7* | -18 | -5.4* | i | i | i
Cc1sc(-c2ccccn2)nc1OC(=O)c1ccc(Cl)cc1 | i | -8 | 1.2 | i | i | i
Cc1onc(-c2ccccc2)c1C(=O)NC(=S)Nc1sc2c(c1C#N)CCCC2 | i | 16* | 0.97 | 8* | i | i
Cc1ccc(-c2nnc(CSc3nnc(COc4ccccc4)n3-c3ccc(C)cc3)o2)cc1 | i | -21 | 0.63 | i | i | 6*
Cc1ccccc1CS(=O)(=O)Cc1ccc(C(=O)NC2CCCCC2)o1 | i | -4 | -0.07 | i | i | i
CCCCCCCCCc1nc2sc3c(c2c(=O)n1NC(=O)c1ccccc1[N+](=O)[O-])CC(C)(C)OC3 | i | -9 | -0.07 | i | i | 8*
SMILES | KCNK3 block | hERG rescue | Kir21 block | KCNQ1 act | KCNK9 inh | KCNQ1 block
CCN(CC)C(=O)[C@H]1C[C@H](CC(=O)NC(C)(C)C)C(=O)N2CCc3c([nH]c4cc(CCC(=O)N(C)C)ccc34)[C@]12C | i | / | / | / | / | /
COc1ccc(Nc2nc3ccccc3nc2-n2nc(C)cc2C)cc1 | i | -8 | -0.04 | i | -7.2* | i
CC(=O)Cc1nsc(NC(=O)c2ccccc2)n1 | i | -7 | -0.41 | i | i | i
Cc1ccc(S(=O)(=O)N2CCN(c3ncnc4sccc34)CC2)cc1C | i | / | / | / | / | /
CCCCCCCNC(=O)C1(CC2CC(c3ccc(Cl)cc3)=NO2)CCN(C(=O)OC(C)(C)C)CC1 (stereo unspecified) | i | -10 | -0.09 | i | i | 8*
CC(=O)Nc1ccc(S(=O)(=O)NC2(c3ccccc3)C(=O)N(C)C(=O)N(C)C2=O)cc1 | i | / | / | / | / | /
Cc1cccn2c(=O)nc(SCC(=O)NC3CCCCC3)nc12 | i | -7 | -0.55 | i | i | i
